Assay results reported in paper PMC12339990 (Scientific Reports, 2025).
Entries after “also recorded” stand apart in the source; their conditions may differ.

T1: recombinant MSP (rMSP) (Mesocricetus auratus, UniProt Q9QXU1)
T1 sequence (Q9QXU1 16-172): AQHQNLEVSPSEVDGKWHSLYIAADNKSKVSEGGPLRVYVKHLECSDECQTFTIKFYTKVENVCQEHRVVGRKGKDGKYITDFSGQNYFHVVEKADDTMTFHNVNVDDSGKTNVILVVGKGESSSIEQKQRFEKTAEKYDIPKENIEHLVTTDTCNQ

T2: recombinant FLP (rFLP) (Mesocricetus auratus, UniProt Q99MG7)
T2 sequence (Q99MG7 17-172): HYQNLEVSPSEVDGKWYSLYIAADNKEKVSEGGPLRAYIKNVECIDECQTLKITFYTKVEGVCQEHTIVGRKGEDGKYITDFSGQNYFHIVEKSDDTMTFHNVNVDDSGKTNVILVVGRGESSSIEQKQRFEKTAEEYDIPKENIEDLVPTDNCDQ

T3: rMSP (Mesocricetus auratus, UniProt Q9QXU1)
T3 sequence (Q9QXU1 16-172): T1 sequence (Q9QXU1 16-172)

T4: nMSP (mixture of three natural MSP forms) (Mesocricetus auratus, UniProt Q9QXU1)
T4 sequence (Q9QXU1 16-172): T1 sequence (Q9QXU1 16-172)

T5: rFLP (Mesocricetus auratus, UniProt Q99MG7)
T5 sequence (Q99MG7 17-172): T2 sequence (Q99MG7 17-172)

T6: 24 kDa MSP (Mesocricetus auratus, UniProt Q9QXU1)
T6 sequence (Q9QXU1 16-172): T1 sequence (Q9QXU1 16-172)

T7: 30 kDa MSP (Mesocricetus auratus, UniProt Q9QXU1)
T7 sequence (Q9QXU1 16-172): T1 sequence (Q9QXU1 16-172)

B1: PNA: Peanut agglutinin, digoxigenin labeled (protein, UniProt P02872 24-273, looked up)
Galactose-binding lectin: AETVSFNFNSFSEGNPAINFQGDVTVLSNGNIQLTNLNKVNSVGRVLYAMPVRIWSSATGNVASFLTSFSFEMKDIKDYDPADGIIFFIAPEDTQIPAGSIGGGTLGVSDTKGAGHFVGVEFDTYSNSEYNDPPTDHVGIDVNSVDSVKTVPWNSVSGAVVKVTVIYDSSTKTLSVAVTNDNGDITTIAQVVDLKAKLPERVKFGFSASGSLGGRQIHLIRSWSFTSTLITTTRRSIDNNEKKIMNMASA
modifications: digoxigenin label

Legend:
Set-up in all cases: species or system Syrian hamsters (Mesocricetus auratus)
[1] = molecular target: T1, recombinant MSP (rMSP); assay: Fluorescence ligand binding / competitive displacement of probe 1-AMA from rMSP; settings: for binding / competitor activity with rMSP in fluorescent-probe assay (in words): probe 1-AMA
Summary of the method: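 rMSP was expressed in E. coli BL21(DE3) with 1 mM IPTG and purified by Ni-NTA and Sephadex G-75. Assays used 2 µM protein in 20 mM Tris-HCl pH 7.4 at 25 °C, excitation 295 nm, emission read at 485 nm. For Kd, 1-AMA (1 mM methanol stock) was titrated and fitted against free probe, assuming 1:1 binding and fully active protein. Competitors (0.25–40 µM) displaced 2 µM probe. IC50 was taken at half-maximal fluorescence; Ki = IC50/(1+[L]/Kd).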

[2] = molecular target: T2, recombinant FLP (rFLP); assay: Fluorescence ligand binding / competitive displacement of probe 1-NPN from rFLP; settings: for binding / competitor activity with rFLP in fluorescent-probe assay (in words): probe 1-NPN
Summary of the method: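 rFLP was expressed in E. coli BL21(DE3) with 1 mM IPTG and purified by Ni-NTA and Sephadex G-75. Assays used 2 µM protein in 20 mM Tris-HCl pH 7.4 at 25 °C, excitation 295 nm, emission read at 425 nm. For Kd, 1-NPN (1 mM methanol stock) was titrated and fitted against free probe, assuming 1:1 binding and fully active protein. Competitors (0.25–40 µM) displaced 2 µM probe. IC50 was taken at half-maximal fluorescence; Ki = IC50/(1+[L]/Kd).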

[3] = molecular target: T3, rMSP; assay: IBMP binding detected by GC-MS of protein peak after gel-filtration; settings: ~7.2 mM IBMP, ~200 µM protein, 25 °C 1 h, Sephadex-G-25, DCM extract
Summary of the method: (§1)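 The protein–IBMP mix was incubated on a rotary shaker, with chymotrypsin as negative control. After G-25 elution, fractions of the first OD280 peak were mixed with dichloromethane, vortexed and held overnight at −20 °C. The lower organic phase was analyzed by GC-MS: 2 µl splitless, helium 1 ml/min, oven 50→300 °C stepwise, 70 eV ionization, total ion current mode.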

[4] = molecular target: T4, nMSP (mixture of three natural MSP forms); assay: as above; settings: ~7.2 mM IBMP, ~200 µM protein, 25 °C 1 h, Sephadex-G-25, DCM extract
Summary of the method: as §1

[5] = molecular target: T5, rFLP; assay: as above; settings: ~7.2 mM IBMP, ~200 µM protein, 25 °C 1 h, Sephadex-G-25, DCM extract
Summary of the method: as §1

[6] = molecular target: T6, 24 kDa MSP; assay: Lectin binding
Summary of the method: (§2)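 Natural MSP, a mixture of three forms purified from adult male submandibular gland, was tested with a digoxigenin-labelled lectin kit (GNA, SNA, MAA, DSA, PNA). It was also passed through Con A, WGA and jacalin affinity columns. Unbound fractions and fractions eluted with lectin-specific sugars were checked for MSP forms by SDS-PAGE.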

[7] = molecular target: T7, 30 kDa MSP; assay: Lectin binding
Summary of the method: as §2

Molecule	binding / competitor activity with rMSP in fluorescent-probe assay (in words) [1]	binding / competitor activity with rFLP in fluorescent-probe assay (in words) [2]	also measured
CC(=O)[C@H]1CC[C@H]2[C@@H]3CCC4=CC(=O)CC[C@]4(C)[C@H]3CC[C@]12C [progesterone]	extremely weak competitors	extremely weak competitors	
CCCCCCCCCCCCCCCC(=O)O [palmitic]	no competitor activity	no competitor activity	
CCCCCCCCCCCCCCCCCC(=O)O [stearic]	no competitor activity	no competitor activity	
O=C(O)c1cc(O)ccc1O [2,5-dihrodoxy benzoic acid]	no competitor activity	no competitor activity	
Nc1cccc2cc3ccccc3cc12 [1-AMA, 1-aminoanthracene]	strong affinity		Kd [1]: ~1860 nM
C=CC(O)CCCCC (centres unmarked) [1-octen-3-ol]	no competitor activity	no competitor activity	
CCCCCCCCCCCCCC(=O)O [myristic]	no competitor activity	no competitor activity	
O=C(O)c1cccc(O)c1O [2,3-dihydroxybenzoic acid]	no competitor activity	no competitor activity	
COc1nccnc1CC(C)C [IBMP, 2-isobutyl-3-methoxypyrazine]	high affinity	high affinity	IBMP found by GC-MS in protein peak fraction (binding to rMSP) [3]: specific binding; also recorded: retain and specifically carry (i.e. bind) detectable levels; IBMP found by GC-MS in protein peak fraction (binding to nMSP) [4]: specific binding; also recorded: retain and specifically carry (i.e. bind) detectable levels; IBMP found by GC-MS in protein peak fraction (binding to rFLP) [5]: specific binding; also recorded: retain and specifically carry (i.e. bind) detectable levels
CC(=O)N(O)CCCCCNC(=O)CCC(=O)N(O)CCCCCNC(=O)CCC(=O)N(O)CCCCCN [deferoxamine]	no competitor activity	no competitor activity	
CCCCCCCCCCCCCCCCO [hexadecanol]	no competitor activity	no competitor activity	
CCCCCCCC/C=C\CCCCCCCC(=O)O [oleic]	no competitor activity	no competitor activity	
C[C@]12CC[C@H]3[C@@H](CCC4=CC(=O)CC[C@@]43C)[C@@H]1CC[C@@H]2O [testosterone]	extremely weak competitors	extremely weak competitors	
C[C@]12CC[C@@H]3c4ccc(O)cc4CC[C@H]3[C@@H]1CC[C@@H]2O [17β-estradiol]	extremely weak competitors	extremely weak competitors	
c1ccc(Nc2cccc3ccccc23)cc1 [1-NPN, N-phenyl-1-naphthylamine]		strong affinity	Kd [2]: ~1380 nM
B1			Binding of lectin to 24 kDa MSP (in words) [6]: lack of binding; Binding of lectin to 30 kDa MSP (in words) [7]: lack of binding
